A selection: hits, their analogues and other compounds. The true share with any hit is near 2.9%.
Wee1 degr inh: blocks degradation of human Wee1 kinase. P30291. HeLa Luc-Wee1K328M stability, luciferase luminescence; 100% = proteasome inhibitor MG132 effect. reporter increase, % at 5 µM. 220,000 compounds, 1.2% hits. AID 1321;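 active = activation above the mean of all tested compounds plus 3 SD, set per screening run, cut at about 8.8% in these data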;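 also: cells exposed to compound for 20 h before luminescence read; 0% = DMSO alone and 100% = MG132 at 30 µM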
Target sequence (P30291 whole entry K328M): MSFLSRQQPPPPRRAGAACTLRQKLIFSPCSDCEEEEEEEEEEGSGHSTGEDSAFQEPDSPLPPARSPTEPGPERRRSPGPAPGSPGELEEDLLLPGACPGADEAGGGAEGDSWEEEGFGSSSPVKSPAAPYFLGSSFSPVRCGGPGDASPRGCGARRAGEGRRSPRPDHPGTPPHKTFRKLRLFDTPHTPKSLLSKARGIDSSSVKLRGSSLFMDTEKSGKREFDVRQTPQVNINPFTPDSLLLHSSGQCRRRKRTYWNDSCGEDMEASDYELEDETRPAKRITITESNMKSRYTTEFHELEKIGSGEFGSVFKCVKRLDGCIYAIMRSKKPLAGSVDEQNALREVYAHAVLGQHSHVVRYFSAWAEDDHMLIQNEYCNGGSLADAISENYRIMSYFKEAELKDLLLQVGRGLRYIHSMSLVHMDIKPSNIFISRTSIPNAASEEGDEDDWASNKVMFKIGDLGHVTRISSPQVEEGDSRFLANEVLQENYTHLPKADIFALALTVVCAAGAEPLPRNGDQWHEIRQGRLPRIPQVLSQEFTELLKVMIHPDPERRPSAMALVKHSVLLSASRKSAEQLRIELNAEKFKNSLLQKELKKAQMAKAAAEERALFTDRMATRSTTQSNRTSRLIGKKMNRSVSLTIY
bCat nuc transl: modulators of beta-catenin nuclear translocation; 190,000 compounds, 0.3% hits; HeLa beta-catenin nuclear translocation, immunofluorescence imaging; nuclear translocation activity, % at 5 µM;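 active = nuclear translocation activity above 50% at 5 µM, with a well cell count of 50 or more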;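 also: per-cell ratio of nuclear to cytoplasmic median beta-catenin stain intensity; plate controls were DMSO negative control for no effect and GSK-3 inhibitor IX positive control for full effect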
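Test system: human HeLa cells, native beta-catenin. Compound dosing: 5 µM primary single dose, 0.1% DMSO, 0.02–20 µM confirmation series. Incubation: compound exposure 24 h at 37°C. Detection: beta-catenin immunostaining with DAPI counterstain, 20x imaging, 6 fields/well. Read-out basis: Nuclear/cytoplasmic beta-catenin signal ratio, % activation.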
MT stabilize HCS: microtubule stabilization, imaging screen; % tubulin-high responders, % at 10 µM; 200,000 compounds, 0.83% hits; HeLa tubulin immunostaining HCS, 24 h; share of cells brighter than vehicle mean+2SD; AID 2205;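 active = plate Z-score above 3 for both tubulin-high and condensed-nucleus cell shares, with cell loss under 80%, at 10 µM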;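 also: anti alpha tubulin signal scored within the nucleus-defined area of each cell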
Insulin prom up: MIN6 insulin promoter up-regulation; MIN6 insulin promoter-GFP reporter, high-content imaging; active compounds read high; AID 1625; z-score at 5 µM; 190,000 compounds, 0.3% hits;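 active = z-score above 3 at 5 µM with at least 500 cells counted in the well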
Autophagy mod: alters autophagy in cells | MEF GFP-LC3 puncta imaging; test concentration mostly 10 µM | calls only at 10 µM (by protocol) | 190,000 compounds, 0.98% hits;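 active = percentage of spot-positive cells more than 3 SD above its plate mean, without a fluorescence outlier flag or 80% toxicity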;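 also: spot-positive cell cutoff set from DMSO-treated cells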
Wee1 degr conf: human Wee1 degradation inhibition, confirmation | shares compounds with Wee1 degr inh | HeLa Luc-Wee1K328M degradation, luminescence; vehicle 0%, proteasome-blocked wells 100% | activation, % at 5 µM | 1,100 compounds, 4% hits | AID 1410; in the data active = activation above about 8.9%
* hit, by the source's call.

For CCN(CC)CC(=O)NN(Cc1ccccc1)c1ccccc1 the results were Wee1 degr inh 11.1*, bCat nuc transl -1.0, Insulin prom up -0.44 and Wee1 degr conf 1.8.
Clc1ccc(Nc2nc(C3CC3)cs2)cc1 was read as Wee1 degr inh 12.2*, bCat nuc transl -6.5, MT stabilize HCS 3.0, Insulin prom up 0.92, Autophagy mod inactive and Wee1 degr conf 3.6.
`Cc1ccc(Cl)cc1-n1c(=O)cc(N2CCN(C(=O)c3ccco3)CC2)[nH]c1=O` gave Wee1 degr inh 14.1*, bCat nuc transl -1.6, MT stabilize HCS 3.5, Insulin prom up 0.06, Autophagy mod inactive and Wee1 degr conf -0.7.
`CCc1nnc(NC(=O)C(C)Sc2ccccc2)s1` (stereo not given) gave Wee1 degr inh 0.5, MT stabilize HCS 3.3, Insulin prom up inconclusive and Autophagy mod inactive.
`CCC(=O)Nc1ccc(NC(=O)CSc2nc3cc4c(cc3cc2C)CCC4)cc1` gave Wee1 degr inh 1.2, bCat nuc transl -3.8, MT stabilize HCS 1.8, Insulin prom up 1.15 and Autophagy mod inactive.
Screening COc1ccc(-c2ccc(SCC(=O)Nc3cccc(C(C)=O)c3)nn2)cc1OC returned Wee1 degr inh 11.8*, bCat nuc transl -1.7, MT stabilize HCS 2.6, Insulin prom up 0.77, Autophagy mod inactive and Wee1 degr conf 5.4.
`O=C(O)/C=C/c1cnn(-c2ccccc2)c1` gave Wee1 degr inh 15.1*, bCat nuc transl -1.0, MT stabilize HCS 1.5, Insulin prom up -1.05, Autophagy mod inactive and Wee1 degr conf -4.8.
`COc1ccc2nc(Nc3nc(C)c(C(C)=O)s3)sc2c1` gave Wee1 degr inh 11.7*, bCat nuc transl -2.0, MT stabilize HCS 5.1, Insulin prom up 0.27, Autophagy mod inactive and Wee1 degr conf 5.4.
`CCCCCc1c(C)nc(Nc2ccc(F)cc2)[nH]c1=O` gave Wee1 degr inh -1.1, bCat nuc transl -5.4, MT stabilize HCS 2.2, Insulin prom up -0.51 and Autophagy mod inactive.
`COc1cccc2cc(C(C)N(CCCN3CCOCC3)C(=S)Nc3ccc(C)c(C)c3)oc12` (stereo not given) gave Wee1 degr inh 32.8*, bCat nuc transl -3.3, MT stabilize HCS 3.8, Insulin prom up -0.59, Autophagy mod inactive and Wee1 degr conf 0.3.
CCCN1CCC(=O)N([C@H](CSc2ccc(OC)cc2)CC(C)C)CC1 was read as bCat nuc transl -1.8.
Cc1nnc(-c2cccc(Br)c2)c2cn(-c3ccc(Br)cc3)nc12 was read as Wee1 degr inh -3.5, bCat nuc transl -2.3, MT stabilize HCS 3.7, Insulin prom up -1.3 and Autophagy mod inactive.
Screening Cc1cc(C)c2c3c(sc2n1)C1(CCSCC1)C(C#N)=C(N)O3 returned Wee1 degr inh -2.2, bCat nuc transl -0.1, MT stabilize HCS 2.4, Insulin prom up -0.12 and Autophagy mod inactive.
For COc1ccccc1-c1nnc(-c2ccc(N3CCOCC3)cc2)o1 the results were Wee1 degr inh 14.5*, bCat nuc transl 0.2, MT stabilize HCS 3.4, Autophagy mod inactive and Wee1 degr conf -1.5.
COc1cc2c(cc1OC)CN(C(=O)c1cccs1)CC2 was read as Wee1 degr inh -1.7, bCat nuc transl -1.5, MT stabilize HCS 3.2, Insulin prom up 0.6 and Autophagy mod inactive.
Screening CCOC(=O)C1=C(C)NC(=S)NC1/C=C/c1ccccc1 (stereo not given) returned Wee1 degr inh 16.0*, bCat nuc transl 2.0, MT stabilize HCS 3.6, Insulin prom up 0.88, Autophagy mod inactive and Wee1 degr conf 4.6.
Screening CN1CCN(C(=O)C2CC(c3c(F)cccc3Cl)=NO2)CC1 (stereo not given) returned Wee1 degr inh 12.9*, bCat nuc transl -0.5, MT stabilize HCS 1.1, Insulin prom up 0.09, Autophagy mod inactive and Wee1 degr conf -1.3.
Screening CN(C)S(=O)(=O)c1cccc(C(=O)OCC(=O)NC2CCCc3ccccc32)c1 (stereo not given) returned Wee1 degr inh -0.7, bCat nuc transl 1.5, MT stabilize HCS 7.8, Insulin prom up 0.29 and Autophagy mod inactive.
`O=C(NCc1ccc(OC(F)(F)F)cc1)C12CN(Cc3ccccc3)CC1C(c1cccc([N+](=O)[O-])c1)=NO2` (stereo not given) gave Wee1 degr inh 26.4*, bCat nuc transl -2.3, MT stabilize HCS 1.7, Autophagy mod inactive and Wee1 degr conf 2.6.

High-throughput results from PubChem BioAssay.
